Measurements: ChEMBL document CHEMBL1131317, “Antitumor agents. 181. Synthesis and biological evaluation of 6,7,2',3',4'-substituted-1,2,3,4-tetrahydro-2-phenyl-4-quinolones as a new class of antimitotic antitumor agents” (J Med Chem, 1998)
Converted amounts (≈) assume the structure as drawn.

Legend:
HCT-8 = assay: Cytotoxicity against human ileocecal carcinoma cells (HCT-8) using SRB assay.; type: functional; details: read-out: ED50 (the source's name)
Summary of the method: (§1)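 Cells grown at 37 °C in RPMI-1640 with 10% FBS and 100 µg/mL kanamycin, humidified 5% CO2. Seeding density set per line so control A562 reads 1-2.5. Drug given from DMSO stocks, final DMSO ≤2% (v/v), for 3 days. SRB stain, absorbance at 562 nm. […] Triplicates.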

KB = assay: Cytotoxicity against human epidermoid carcinoma of the nasopharyngeal cells (KB) using SRB assay.; type: functional; details: read-out: ED50 (the source's name); summary of the method: as §1
A549 = assay: Cytotoxicity against human lung carcinoma cells (A-549) using SRB assay.; type: functional; details: read-out: ED50 (the source's name); summary of the method: as §1
CAKI-1 = assay: Cytotoxicity against human renal cancer cells (CAKI-1) using SRB assay.; type: functional; details: read-out: ED50 (the source's name); summary of the method: as §1
MCF7 = assay: Cytotoxicity against human breast cancer cells (MCF-7) using SRB assay.; type: functional; details: read-out: ED50 (the source's name); summary of the method: as §1
Tubulin = Tubulin (Bos taurus, UniProt Q6B856+Q862L2+Q862F3); assay: Inhibition of bovine brain tubulin polymerization (ITP).
SK-MEL-2 = assay: The compound was tested for the cytotoxicity for the cell lines of human melanoma cancer (SKMEL-2) using SRB assay.; type: functional; details: read-out: ED50 (the source's name); summary of the method: as §1
Tubulin (Bos taurus) [1] = target: T1, Tubulin (Bos taurus) (UniProt Q6B856+Q862L2+Q862F3); assay: % inhibition of [3H]colchicine binding to bovine brain tubulin at a concentration of 5 uM
Summary of the method: (§2)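 [3H]colchicine at 5 µM incubated with 1 µM tubulin. Inhibitor present at the stated concentration (5 or 1 µM). Result given as % inhibition of colchicine binding ± SD.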

Tubulin (Bos taurus) [2] = target: T1, Tubulin (Bos taurus); assay: The compound was tested for the % inhibition of [3H]colchicine binding to bovine brain tubulin at a concentration of 1 uM; summary of the method: as §2

Row | SMILES | EC50 (HCT-8) [µg/mL] | EC50 (KB) [µg/mL] | EC50 (A549) [µg/mL] | EC50 (CAKI-1) [µg/mL] | EC50 (MCF7) [µg/mL] | IC50 (Tubulin) [µM] | EC50 (SK-MEL-2) [µg/mL] | inhibition (Tubulin (Bos taurus) [1]) [%] | inhibition (Tubulin (Bos taurus) [2]) [%]
1 | COc1cccc([C@H]2C/C(=N\NC(=O)C(=O)NC(C)c3ccccc3)c3cc4c(cc3N2)OCO4)c1 (some centres not stated) | 1.5 (≈ 3.08 µM) | 12 (≈ 24.7 µM) | 11.5 (≈ 23.6 µM) | > 25 | 6.3 (≈ 12.9 µM) | > 40 | – | – | –
2 | O=C1CC(c2ccccc2)Nc2ccccc21 (configuration not stated) [Aza-flavanone] | 0.013 (≈ 0.0582 µM) | 0.07 (≈ 0.314 µM) | 0.013 (≈ 0.0582 µM) | 0.013 (≈ 0.0582 µM) | 0.13 (≈ 0.582 µM) | 2.7 | 0.13 (≈ 0.582 µM) | – | –
3 | CC(NC(=O)C(=O)N/N=C1\C[C@H](c2ccccc2F)Nc2cc3c(cc21)OCO3)c1ccccc1 (some centres not stated) | 9 (≈ 19 µM) | 10 (≈ 21.1 µM) | 9 (≈ 19 µM) | 18 (≈ 37.9 µM) | 25 (≈ 52.7 µM) | > 40 | – | – | –
4 | COc1cccc(-c2cc(O)c3cc4c(cc3n2)OCO4)c1 | – | – | – | – | – | 0.74 | – | 33 | –
5 | COc1ccc(C2CC(=O)c3ccccc3N2)cc1 (configuration not stated) | > 25 | > 25 | > 25 | – | > 25 | > 40 | – | – | –
6 | O=C1C[C@@H](c2ccccc2F)Nc2cc3c(cc21)OCO3 | 0.09 (≈ 0.315 µM) | 0.08 (≈ 0.28 µM) | 0.18 (≈ 0.631 µM) | 1 (≈ 3.51 µM) | 0.1 (≈ 0.351 µM) | 0.56 | – | 51 | –
7 | COc1cccc([C@@H]2CC(=O)c3cc4c(cc3N2)OCO4)c1 | 0.02 (≈ 0.0673 µM) | 0.02 (≈ 0.0673 µM) | 0.03 (≈ 0.101 µM) | 0.25 (≈ 0.841 µM) | 0.03 (≈ 0.101 µM) | 0.69 | – | 67 | –
8 | COc1ccccc1C1CC(=O)c2ccccc2N1 (configuration not stated) | 6 (≈ 23.7 µM) | 1.8 (≈ 7.11 µM) | 6 (≈ 23.7 µM) | 25 (≈ 98.7 µM) | 6.5 (≈ 25.7 µM) | > 40 | 12.5 (≈ 49.3 µM) | – | –
9 | COc1cccc(-c2cc(O)c3ccccc3n2)c1 | – | – | – | – | – | 1.5 | – | – | –
10 | COc1cccc(C2CC(=O)c3cc4c(cc3N2)OCO4)c1 (configuration not stated) | 0.04 (≈ 0.135 µM) | 0.02 (≈ 0.0673 µM) | 0.04 (≈ 0.135 µM) | 0.06 (≈ 0.202 µM) | 0.04 (≈ 0.135 µM) | 0.82 | 0.06 (≈ 0.202 µM) | 60 | –
11 | CC(NC(=O)C(=O)N/N=C1\C[C@@H](c2ccccc2F)Nc2cc3c(cc21)OCO3)c1ccccc1 (some centres not stated) | 2.1 (≈ 4.43 µM) | 18 (≈ 37.9 µM) | 13 (≈ 27.4 µM) | > 25 | 8.5 (≈ 17.9 µM) | > 40 | – | – | –
12 | COc1cc2c(c(OC)c1OC)-c1ccc(OC)c(=O)cc1[C@@H](NC(C)=O)CC2 [COLCHICINE] | 0.016 (≈ 0.0401 µM) | 0.002 (≈ 0.00501 µM) | 0.002 (≈ 0.00501 µM) | 0.4 (≈ 1 µM) | > 0.4 | – | 0.008 (≈ 0.02 µM) | – | –
13 | COc1cccc(C2CC(=O)c3cc(N4CCCC4)ccc3N2)c1 (configuration not stated) | 0.016 (≈ 0.0496 µM) | 0.008 (≈ 0.0248 µM) | 0.01 (≈ 0.031 µM) | 0.008 (≈ 0.0248 µM) | 0.11 (≈ 0.341 µM) | 0.66 | 0.016 (≈ 0.0496 µM) | 91 | 63
14 | COc1cccc([C@H]2CC(=O)c3ccccc3N2)c1 | 0.5 (≈ 1.97 µM) | 0.5 (≈ 1.97 µM) | 0.5 (≈ 1.97 µM) | 3.8 (≈ 15 µM) | 0.6 (≈ 2.37 µM) | 7.2 | – | – | –
15 | COc1cccc([C@H]2CC(=O)c3cc4c(cc3N2)OCO4)c1 | 0.08 (≈ 0.269 µM) | 0.07 (≈ 0.235 µM) | 0.09 (≈ 0.303 µM) | 0.25 (≈ 0.841 µM) | 0.12 (≈ 0.404 µM) | 2.3 | – | – | –
16 | COc1cccc([C@@H]2C/C(=N\NC(=O)C(=O)NC(C)c3ccccc3)c3ccccc3N2)c1 (some centres not stated) | 3.8 (≈ 8.59 µM) | 8 (≈ 18.1 µM) | 8 (≈ 18.1 µM) | 25 (≈ 56.5 µM) | 8 (≈ 18.1 µM) | > 40 | – | – | –
17 | O=C1C[C@H](c2ccccc2F)Nc2cc3c(cc21)OCO3 | 0.5 (≈ 1.75 µM) | 0.43 (≈ 1.51 µM) | 0.6 (≈ 2.1 µM) | 1.25 (≈ 4.38 µM) | 0.85 (≈ 2.98 µM) | 12 | – | – | –
18 | O=C1CC(c2cccc(F)c2)Nc2cc3c(cc21)OCO3 (configuration not stated) | 0.016 (≈ 0.0561 µM) | 0.012 (≈ 0.0421 µM) | 0.012 (≈ 0.0421 µM) | 0.016 (≈ 0.0561 µM) | 0.032 (≈ 0.112 µM) | 0.75 | 0.016 (≈ 0.0561 µM) | 75 | –
19 | COc1cccc([C@@H]2CC(=O)c3ccccc3N2)c1 | 0.09 (≈ 0.355 µM) | 0.12 (≈ 0.474 µM) | 0.15 (≈ 0.592 µM) | 0.15 (≈ 0.592 µM) | 0.3 (≈ 1.18 µM) | 1.2 | – | – | –
20 | COc1cccc(-c2cc(O)c3cc(N4CCCC4)ccc3n2)c1 | – | – | – | – | – | 0.49 | – | 91 | 65
21 | O=C1CC(c2cccc(Cl)c2)Nc2ccc(N3CCCC3)cc21 (configuration not stated) | 0.09 (≈ 0.275 µM) | 0.05 (≈ 0.153 µM) | 0.09 (≈ 0.275 µM) | 0.95 (≈ 2.91 µM) | 0.31 (≈ 0.949 µM) | 0.76 | 0.08 (≈ 0.245 µM) | 89 | 63
22 | COc1cccc([C@H]2C/C(=N\NC(=O)C(=O)NC(C)c3ccccc3)c3ccccc3N2)c1 (some centres not stated) | > 25 | > 25 | > 25 | > 25 | > 25 | > 40 | – | – | –
23 | COc1cccc([C@@H]2C/C(=N\NC(=O)C(=O)NC(C)c3ccccc3)c3cc4c(cc3N2)OCO4)c1 (some centres not stated) | 1 (≈ 2.06 µM) | 1.8 (≈ 3.7 µM) | 2.4 (≈ 4.93 µM) | 12.5 (≈ 25.7 µM) | 3 (≈ 6.17 µM) | > 40 | – | – | –
24 | COc1cccc(C2CC(=O)c3ccccc3N2)c1 (configuration not stated) | 0.12 (≈ 0.474 µM) | 0.11 (≈ 0.434 µM) | 0.23 (≈ 0.908 µM) | 0.32 (≈ 1.26 µM) | 0.32 (≈ 1.26 µM) | 3.3 | 0.2 (≈ 0.79 µM) | – | –
25 | O=C1CC(c2ccccc2F)Nc2cc3c(cc21)OCO3 (configuration not stated) | 0.13 (≈ 0.456 µM) | 0.06 (≈ 0.21 µM) | 0.08 (≈ 0.28 µM) | 1 (≈ 3.51 µM) | 0.06 (≈ 0.21 µM) | 1.1 | 0.125 (≈ 0.438 µM) | – | –
26 | COc1cccc(-c2cc(O)c3cccnc3n2)c1 | – | – | – | – | – | 0.79 | – | 24 | –
27 | O=C1CC(c2ccc(F)cc2)Nc2cc3c(cc21)OCO3 (configuration not stated) | 0.4 (≈ 1.4 µM) | 0.3 (≈ 1.05 µM) | 1 (≈ 3.51 µM) | 0.8 (≈ 2.8 µM) | 0.4 (≈ 1.4 µM) | 2 | 0.2 (≈ 0.701 µM) | – | –
